According to ChEMBL document CHEMBL4665633, “Cereblon versus VHL: Hijacking E3 ligases against each other using PROTACs” (Bioorg Med Chem, 2019):
The source made the active and inactive calls. The calls are words filed in the database; no cut-off is given here.

How the values were obtained:
Format in all cases: cell-based
[1] = target: T1, Protein cereblon/von Hippel-Lindau disease tumor suppressor (Homo sapiens, UniProt P40337+Q96SW2); assay: Protac activity at VHL/CRBN in HEK293 cells assessed as CRBN protein abundance at 5 nM after 4 hrs by Western blot analysis relative to DMSO
Summary of the method: (§1)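 HEK293 cells (DMEM, 10% FBS, penicillin/streptomycin, L-glutamine; 37 °C, 5% CO2; ≤30 passages) seeded at 1 × 10⁶ per well overnight, then treated with compound at 0.1% v/v final DMSO. Cells were lysed in RIPA with protease inhibitors and benzonase, then clarified. Equal Bradford-quantified protein was immunoblotted for CRBN/VHL. Bands were normalised to β-tubulin and expressed as % of mean 0.1% DMSO vehicle.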
Target sequence in this assay (P40337 whole entry, looked up): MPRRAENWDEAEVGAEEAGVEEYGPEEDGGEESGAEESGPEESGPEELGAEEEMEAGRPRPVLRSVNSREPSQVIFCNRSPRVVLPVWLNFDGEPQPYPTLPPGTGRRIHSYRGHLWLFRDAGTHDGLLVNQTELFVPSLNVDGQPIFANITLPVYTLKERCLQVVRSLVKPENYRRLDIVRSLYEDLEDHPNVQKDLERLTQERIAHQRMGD
Target sequence in this assay (Q96SW2 whole entry, looked up): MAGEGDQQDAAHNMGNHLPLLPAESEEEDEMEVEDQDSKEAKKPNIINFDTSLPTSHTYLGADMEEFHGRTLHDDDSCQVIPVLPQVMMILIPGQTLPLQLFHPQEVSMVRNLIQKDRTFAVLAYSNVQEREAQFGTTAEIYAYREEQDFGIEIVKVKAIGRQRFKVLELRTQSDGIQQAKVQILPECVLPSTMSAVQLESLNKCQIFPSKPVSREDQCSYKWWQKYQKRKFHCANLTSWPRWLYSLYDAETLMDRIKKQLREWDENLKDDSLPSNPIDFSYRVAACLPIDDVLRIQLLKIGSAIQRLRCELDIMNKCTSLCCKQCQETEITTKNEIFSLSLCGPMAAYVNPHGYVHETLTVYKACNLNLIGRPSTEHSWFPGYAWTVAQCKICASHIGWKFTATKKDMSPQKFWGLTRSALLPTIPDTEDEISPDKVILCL

[2] = target: T1, Protein cereblon/von Hippel-Lindau disease tumor suppressor; assay: Protac activity at VHL/CRBN in HEK293 cells assessed as induction of CRBN degradation
Target sequence in this assay (P40337 whole entry, looked up): as the sequence (P40337 whole entry, looked up) above
Target sequence in this assay (Q96SW2 whole entry, looked up): as the sequence (Q96SW2 whole entry, looked up) above

[3] = target: T1, Protein cereblon/von Hippel-Lindau disease tumor suppressor; assay: Protac activity at VHL/CRBN in HEK293 cells assessed as pVHL30 protein abundance at 5000 nM after 4 hrs by Western blot analysis relative to DMSO; summary of the method: as §1
Target sequence in this assay (P40337 whole entry, looked up): as the sequence (P40337 whole entry, looked up) above
Target sequence in this assay (Q96SW2 whole entry, looked up): as the sequence (Q96SW2 whole entry, looked up) above

[4] = target: T1, Protein cereblon/von Hippel-Lindau disease tumor suppressor; assay: Protac activity at VHL/CRBN in human HeLa cells assessed as CRBN protein abundance at 100 nM after 4 hrs by Western blot analysis relative to DMSO
Summary of the method: (§2)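 HeLa cells (5 × 10⁵, DMEM + 10% FBS, 37 °C, 5% CO₂, ≤30 passages) seeded overnight, then treated 4 h with compound at single or graded concentrations (0.1% v/v DMSO final). RIPA lysates equalised by Bradford; SDS-PAGE and anti-CRBN/anti-VHL immunoblots; bands normalised to β-tubulin and expressed as % of mean DMSO vehicle. DC₅₀ from fit of band intensity versus log[concentration].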
Target sequence in this assay (P40337 whole entry, looked up): as the sequence (P40337 whole entry, looked up) above
Target sequence in this assay (Q96SW2 whole entry, looked up): as the sequence (Q96SW2 whole entry, looked up) above

[5] = target: T1, Protein cereblon/von Hippel-Lindau disease tumor suppressor; assay: Protac activity at VHL/CRBN in human HeLa cells assessed as CRBN protein abundance at 50 nM after 4 hrs by Western blot analysis relative to DMSO; summary of the method: as §2
Target sequence in this assay (P40337 whole entry, looked up): as the sequence (P40337 whole entry, looked up) above
Target sequence in this assay (Q96SW2 whole entry, looked up): as the sequence (Q96SW2 whole entry, looked up) above

[6] = target: T1, Protein cereblon/von Hippel-Lindau disease tumor suppressor; assay: Protac activity at VHL/CRBN in human HeLa cells assessed as pVHL30 protein abundance at 1 uM after 12 hrs by Western blot analysis relative to DMSO
Summary of the method: (§3)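 HeLa cells seeded overnight, then exposed to 1 µM compound (0.1% v/v DMSO final) over a time course. Cells were DPBS-washed and RIPA-lysed with protease inhibitors and benzonase; equal protein was loaded. Immunoblots for CRBN and VHL isoforms were quantified against β-tubulin and reported relative to the averaged 0.1% DMSO vehicle.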
Target sequence in this assay (P40337 whole entry, looked up): as the sequence (P40337 whole entry, looked up) above
Target sequence in this assay (Q96SW2 whole entry, looked up): as the sequence (Q96SW2 whole entry, looked up) above

[7] = target: T1, Protein cereblon/von Hippel-Lindau disease tumor suppressor; assay: Protac activity at VHL/CRBN in human HeLa cells assessed as pVHL19 protein abundance at 100 nM after 4 hrs by Western blot analysis relative to DMSO; summary of the method: as §2
[8] = target: T1, Protein cereblon/von Hippel-Lindau disease tumor suppressor; assay: Protac activity at VHL/CRBN in HEK293 cells assessed as pVHL19 protein abundance at 1 uM after 1 hr by Western blot analysis relative to DMSO; summary of the method: as §1
[9] = target: T1, Protein cereblon/von Hippel-Lindau disease tumor suppressor; assay: Protac activity at VHL/CRBN in human HeLa cells assessed as pVHL30 protein abundance at 10000 nM after 4 hrs by Western blot analysis relative to DMSO; summary of the method: as §2
[10] = target: T1, Protein cereblon/von Hippel-Lindau disease tumor suppressor; assay: Protac activity at VHL/CRBN in HEK293 cells assessed as pVHL30 protein abundance at 1 uM after 8 hrs by Western blot analysis relative to DMSO; summary of the method: as §1
[11] = target: T1, Protein cereblon/von Hippel-Lindau disease tumor suppressor; assay: Protac activity at VHL/CRBN in human HeLa cells assessed as pVHL19 protein abundance at 10000 nM after 4 hrs by Western blot analysis relative to DMSO; summary of the method: as §2
[12] = target: T1, Protein cereblon/von Hippel-Lindau disease tumor suppressor; assay: Protac activity at VHL/CRBN in HEK293 cells assessed as pVHL19 protein abundance at 500 nM after 4 hrs by Western blot analysis relative to DMSO; summary of the method: as §1
[13] = target: T1, Protein cereblon/von Hippel-Lindau disease tumor suppressor; assay: Protac activity at VHL/CRBN in human HeLa cells assessed as pVHL19 protein abundance at 10 nM after 4 hrs by Western blot analysis relative to DMSO; summary of the method: as §2
[14] = target: T1, Protein cereblon/von Hippel-Lindau disease tumor suppressor; assay: Protac activity at VHL/CRBN in HEK293 cells assessed as pVHL30 protein abundance at 100 nM after 4 hrs by Western blot analysis relative to DMSO; summary of the method: as §1
[15] = target: T1, Protein cereblon/von Hippel-Lindau disease tumor suppressor; assay: Protac activity at VHL/CRBN in human HeLa cells assessed as pVHL30 protein abundance at 10 nM after 4 hrs by Western blot analysis relative to DMSO; summary of the method: as §2
[16] = target: T1, Protein cereblon/von Hippel-Lindau disease tumor suppressor; assay: Protac activity at VHL/CRBN in human HeLa cells assessed as pVHL30 protein abundance at 1 uM after 2 hrs by Western blot analysis relative to DMSO; summary of the method: as §3
[17] = target: T1, Protein cereblon/von Hippel-Lindau disease tumor suppressor; assay: Protac activity at VHL/CRBN in HEK293 cells assessed as CRBN protein abundance at 1 uM after 4 hrs by Western blot analysis relative to DMSO; summary of the method: as §1
[18] = target: T1, Protein cereblon/von Hippel-Lindau disease tumor suppressor; assay: Protac activity at VHL/CRBN in HEK293 cells assessed as pVHL19 protein abundance at 5000 nM after 4 hrs by Western blot analysis relative to DMSO; summary of the method: as §1
[19] = target: T1, Protein cereblon/von Hippel-Lindau disease tumor suppressor; assay: Protac activity at VHL/CRBN in human HeLa cells assessed as pVHL30 protein abundance at 1 uM after 24 hrs by Western blot analysis relative to DMSO; summary of the method: as §3
[20] = target: T1, Protein cereblon/von Hippel-Lindau disease tumor suppressor; assay: Protac activity at VHL/CRBN in HEK293 cells assessed as CRBN protein abundance at 500 nM after 4 hrs by Western blot analysis relative to DMSO; summary of the method: as §1
[21] = target: T1, Protein cereblon/von Hippel-Lindau disease tumor suppressor; assay: Protac activity at VHL/CRBN in human HeLa cells assessed as induction of CRBN degradation after 4 hrs by Western blot analysis; summary of the method: as §2
Target sequence in this assay (P40337 whole entry): as the sequence (P40337 whole entry, looked up) above
Target sequence in this assay (Q96SW2 whole entry): as the sequence (Q96SW2 whole entry, looked up) above

[22] = target: T1, Protein cereblon/von Hippel-Lindau disease tumor suppressor; assay: Protac activity at VHL/CRBN in HEK293 cells assessed as induction of CRBN protein degradation after 4 hrs by Western blot analysis
Summary of the method: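 HEK293 cells seeded at 1 × 10⁶ per well overnight, exposed 4 h to a compound concentration series (0.1% v/v final DMSO), lysed in RIPA, and immunoblotted on equal Bradford-quantified protein. CRBN bands were normalised to β-tubulin and expressed relative to mean DMSO vehicle. DC50 was estimated by fitting band intensity against log[concentration].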
Target sequence in this assay (P40337 whole entry): as the sequence (P40337 whole entry, looked up) above
Target sequence in this assay (Q96SW2 whole entry): as the sequence (Q96SW2 whole entry, looked up) above

[23] = target: T1, Protein cereblon/von Hippel-Lindau disease tumor suppressor; assay: Protac activity at VHL/CRBN in human HeLa cells assessed as CRBN protein abundance at 10 nM after 4 hrs by Western blot analysis relative to DMSO; summary of the method: as §2
[24] = target: T1, Protein cereblon/von Hippel-Lindau disease tumor suppressor; assay: Protac activity at VHL/CRBN in HEK293 cells assessed as CRBN protein abundance at 10000 nM after 4 hrs by Western blot analysis relative to DMSO; summary of the method: as §1
[25] = target: T1, Protein cereblon/von Hippel-Lindau disease tumor suppressor; assay: Protac activity at VHL/CRBN in human HeLa cells assessed as pVHL19 protein abundance at 1 uM after 12 hrs by Western blot analysis relative to DMSO; summary of the method: as §3
[26] = target: T1, Protein cereblon/von Hippel-Lindau disease tumor suppressor; assay: Protac activity at VHL/CRBN in HEK293 cells assessed as pVHL19 protein abundance at 1 uM after 12 hrs by Western blot analysis relative to DMSO; summary of the method: as §1
[27] = target: T1, Protein cereblon/von Hippel-Lindau disease tumor suppressor; assay: Protac activity at VHL/CRBN in human HeLa cells assessed as pVHL19 protein abundance at 1 uM after 8 hrs by Western blot analysis relative to DMSO; summary of the method: as §3
[28] = target: T1, Protein cereblon/von Hippel-Lindau disease tumor suppressor; assay: Protac activity at VHL/CRBN in human HeLa cells assessed as pVHL30 protein abundance at 5000 nM after 4 hrs by Western blot analysis relative to DMSO; summary of the method: as §2
[29] = target: T1, Protein cereblon/von Hippel-Lindau disease tumor suppressor; assay: Protac activity at VHL/CRBN in human HeLa cells assessed as CRBN protein abundance at 500 nM after 4 hrs by Western blot analysis relative to DMSO; summary of the method: as §2

Activity [1]: 102%
Activity [2]: Active
Activity [3]: 124%
Activity [4]: 70%
Activity [5]: 72%
Activity [6]: 93%
Activity [7]: 108%
Activity [8]: 98%
Activity [9]: 142%
Activity [10]: 101%
Activity [11]: 124%
Activity [12]: 113%
Activity [13]: 95%
Activity [14]: 124%
Activity [15]: 64%
Activity [16]: 89%
Activity [17]: 6%
Activity [18]: 109%
Activity [19]: 97%
Activity [20]: 27%
DC50 [21]: 200 nM
DC50 [22]: 230 nM
Activity [23]: 81%
Activity [24]: 66%
Activity [25]: 93%
Activity [26]: 102%
Activity [27]: 100%
Activity [28]: 143%
Activity [29]: 33%
SMILES: Cc1ncsc1-c1ccc(CNC(=O)[C@@H]2C[C@@H](O)CN2C(=O)[C@@H](NC(=O)COCCCCCOCCOCCCCCOCC(=O)NCCNc2cccc3c2C(=O)N(C2CCC(=O)NC2=O)C3=O)C(C)(C)C)cc1 (some centres undefined)
